ChEMBL document CHEMBL1122841, “Structure-activity relationships among benextramine-related tetraamine disulfides at peripheral alpha-adrenoreceptors” (J Med Chem, 1985)

Key:
[1] = biological target: Adrenergic receptor alpha (Rattus norvegicus) (UniProt P15823+P23944+P43140+P22086+P19328+P22909); test: Antagonistic blocking activity at alpha adrenergic receptor by NE induced contractions of the epididymal portion of isolated rat vas deferens at the dose of 20 uM; assay type: functional, tissue-based; parameters: scale not given: the % may be the effect or the level left
Method in brief: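 Epididymal portion of isolated rat vas deferens under 1.0 g tension in PSS (mM: NaCl 118, KCl 4.7, CaCl2 2.52, MgCl2 3.57, KH2PO4 1.54, NaHCO3 12.5, glucose 11.1). Antagonist at 20 µM for 30 min, then 30-min wash. Value is the percent decrease of maximum contraction to 100 µM NE versus control, mean ± SEM; n = 3–7.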

[2] = biological target: Adrenergic receptor alpha; test: Inhibitory activity against alpha adrenergic receptor in rat
Rattus norvegicus = species: Rattus norvegicus; test: Antimuscarinic activity against carbachol induced response in rat jejunum; assay type: functional
Method in brief: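 Rat jejunum under 1.0 g tension in the same PSS, stabilised with submaximal agonist doses. Cumulative carbachol curves used about 3-fold steps and force-transducer recording. After about 15 min rest, antagonist (10–100 µM) was incubated 30 min and the curve repeated. Dose ratios were taken before and after a 30-min wash; mean ± SEM of 5–6 observations.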

[3] = biological target: Adrenergic receptor alpha; test: Inhibitory activity against alpha adrenergic receptor; assay type: protein assay

Structure (SMILES) | Activity [1] | other results
Brc1ccc(CNCCCCCCNCCSSCCNCCCCCCNCc2ccc(Br)cc2)cc1 | 34% | –
Fc1ccccc1CNCCCCCCNCCSSCCNCCCCCCNCc1ccccc1F | 55% | –
COc1cccc([N+](=O)[O-])c1CNCCCCCCNCCSSCCNCCCCCCNCc1c(OC)cccc1[N+](=O)[O-] | 42% | –
Clc1ccc(CNCCCCCCNCCSSCCNCCCCCCNCc2ccc(Cl)cc2Cl)c(Cl)c1 | 54% | –
c1ccc2c(CNCCCCCCNCCSSCCNCCCCCCNCc3cccc4ccccc34)cccc2c1 | 22% | –
COc1ccccc1CNCCCCCCNCCSSCCNCCCCCCNCc1ccccc1OC [BENEXTRAMINE] | 100% | IC50 [2]: 4.02 µM; Kb (Rattus norvegicus): 2.01 µM
c1ccc2c(CNCCCCCCNCCSSCCNCCCCCCNCc3ccnc4ccccc34)ccnc2c1 | 32% | –
c1c[nH]c(CNCCCCCCNCCSSCCNCCCCCCNCc2ccc[nH]2)c1 | 100% | IC50 [3]: 0.9 µM; Kb (Rattus norvegicus): 5.25 µM
Clc1ccc(CNCCCCCCNCCSSCCNCCCCCCNCc2ccc(Cl)c(Cl)c2)cc1Cl | 39% | –
c1ccc2ncc(CNCCCCCCNCCSSCCNCCCCCCNCc3cnc4ccccc4c3)cc2c1 | 36% | –
COc1cc(CNCCCCCCNCCSSCCNCCCCCCNCc2cc(OC)c(OC)cc2[N+](=O)[O-])c([N+](=O)[O-])cc1OC | 47% | –
c1csc(CNCCCCCCNCCSSCCNCCCCCCNCc2cccs2)c1 | 80% | –
COc1c(C)cccc1CNCCCCCCNCCSSCCNCCCCCCNCc1cccc(C)c1OC | 59% | –
O=[N+]([O-])c1cc(O)c(O)cc1CNCCCCCCNCCSSCCNCCCCCCNCc1cc(O)c(O)cc1[N+](=O)[O-] | 99% | –
Cc1ccc(CNCCCCCCNCCSSCCNCCCCCCNCc2ccc(C)o2)o1 | 100% | –
O=[N+]([O-])c1ccccc1CNCCCCCCNCCSSCCNCCCCCCNCc1ccccc1[N+](=O)[O-] | 51% | –
Brc1ccccc1CNCCCCCCNCCSSCCNCCCCCCNCc1ccccc1Br | 58% | –
Fc1cccc(CNCCCCCCNCCSSCCNCCCCCCNCc2cccc(F)c2)c1 | 73% | –
O=[N+]([O-])c1cccc(CNCCCCCCNCCSSCCNCCCCCCNCc2cccc([N+](=O)[O-])c2)c1 | 49% | –
Clc1cccc(CNCCCCCCNCCSSCCNCCCCCCNCc2cccc(Cl)c2)c1 | 46% | –

The next lines start with results.

Activity [1] | Structure (SMILES) | other results
35% | CS(=O)(=O)c1ccccc1CNCCCCCCNCCSSCCNCCCCCCNCc1ccccc1S(C)(=O)=O | –
11% | c1cc(CNCCCCCCNCCSSCCNCCCCCCNCc2ccncc2)ccn1 | –
78% | c1ccc(CNCCCCCCNCCSSCCNCCCCCCNCc2ccccn2)nc1 | –
44% | Clc1cc(Cl)cc(CNCCCCCCNCCSSCCNCCCCCCNCc2cc(Cl)cc(Cl)c2)c1 | –
100% | Cn1cccc1CNCCCCCCNCCSSCCNCCCCCCNCc1cccn1C | –
17% | O=[N+]([O-])c1c(CNCCCCCCNCCSSCCNCCCCCCNCc2ccc(O)c(O)c2[N+](=O)[O-])ccc(O)c1O | –
17% | c1cc(CNCCCCCCNCCSSCCNCCCCCCNCc2ccsc2)cs1 | –
100% | Fc1ccc(CNCCCCCCNCCSSCCNCCCCCCNCc2ccc(F)cc2)cc1 | –
50% | Clc1ccc(CNCCCCCCNCCSSCCNCCCCCCNCc2ccc(Cl)cc2)cc1 | –
27% | COc1ccc(CNCCCCCCNCCSSCCNCCCCCCNCc2ccc(OC)c(OC)c2[N+](=O)[O-])c([N+](=O)[O-])c1OC | –
41% | O=[N+]([O-])c1ccc(CNCCCCCCNCCSSCCNCCCCCCNCc2ccc([N+](=O)[O-])cc2)cc1 | –
27% | c1ccc2cc(CNCCCCCCNCCSSCCNCCCCCCNCc3ccc4ccccc4c3)ccc2c1 | –
58% | Brc1cccc(CNCCCCCCNCCSSCCNCCCCCCNCc2cccc(Br)c2)c1 | –
13% | c1cncc(CNCCCCCCNCCSSCCNCCCCCCNCc2cccnc2)c1 | –
66% | CSc1ccccc1CNCCCCCCNCCSSCCNCCCCCCNCc1ccccc1SC | –
100% | c1coc(CNCCCCCCNCCSSCCNCCCCCCNCc2ccco2)c1 | –
